“Also recorded” adds a separate entry of the source.
Columns and labels:
[1] = tested on: cellular distribution of AUF1 and hnRNPA1 in HIRc-B cells; experiment: AUF1 and hnRNPA1 cellular distribution, HIRc-B cells; type: cell-based; conditions: insulin 10^−6 M, 1h
[2] = tested on: nuclear/cytoplasmic distribution of KSRP in HIRc-B cells; experiment: KSRP sub-cellular localization, HIRc-B cells; type: cell-based; conditions: insulin 10^−6 M, 1h; nuclear and cytoplasmic extracts
14-3-3ζ [3] = target: T1, 14-3-3ζ (Homo sapiens, UniProt P63104); experiment: Isothermal titration calorimetry of KH1-derived peptides with 14-3-3ζ; type: binding; conditions: ITC, 200 μM 14-3-3ζ, 2 mM peptide, 30°C
T1 sequence (P63104 1-245): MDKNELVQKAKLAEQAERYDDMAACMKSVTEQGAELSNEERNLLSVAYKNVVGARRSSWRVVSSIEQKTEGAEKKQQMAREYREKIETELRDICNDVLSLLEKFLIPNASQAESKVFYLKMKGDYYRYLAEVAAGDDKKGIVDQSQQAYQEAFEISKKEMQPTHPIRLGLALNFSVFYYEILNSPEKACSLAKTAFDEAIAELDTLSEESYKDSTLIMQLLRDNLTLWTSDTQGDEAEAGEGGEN
Procedure, shortened: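 14-3-3ζ was dialysed into 10 mM Tris pH 7.4, 50 mM NaCl, 1 mM TCEP. It was titrated with phosphorylated or unphosphorylated KH1-derived peptide dissolved in the dialysis buffer, in a VP-ITC microcalorimeter. Concentrations given are 200 μM protein and 2 mM peptide; all runs were at 30 °C.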

AU-rich RNA targets = experiment: KH domain–RNA binding by 15N-HSQC NMR titration
Procedure, shortened: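 Chemically synthesised RNA hexamers, used without further purification, were titrated into the 15N-labelled KH domain sample. 15N-HSQC spectra were acquired across the titration, with the protein in Tris-HCl pH 7.4/NaCl/TCEP buffer at 27°C.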

[4] = CD spectroscopy / thermal unfolding; type: physicochemical
14-3-3ζ [5] = target: T1, 14-3-3ζ; experiment: SOFAST 15N-1H HMQC NMR titration of 14-3-3 into 15N-labelled KH1 / phospho-KH1; type: binding; conditions: 15 μM KH1 or phospho-KH1, KH:14-3-3 1:2 ratio
Procedure, shortened: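 15N-labelled KH1 or AKT1-phosphorylated KH1 in 10 mM Tris-HCl pH 7.4, 50 mM NaCl, 1 mM TCEP was mixed with 14-3-3ζ at a 1:2 ratio. SOFAST 15N-HMQC spectra were superimposed on free-domain spectra to track resonance broadening. For competition, the phosphorylated KH1 peptide was added to the phospho-KH1–14-3-3 complex at a 1:2:10 ratio.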

KSRP KH2 = experiment: KH1–KH2 inter-domain interaction by 15N-HSQC NMR; type: binding, human; conditions: 15N-HSQC of KH1_143–218, KH2_233-305 and KH12_143–305
AKT1 = experiment: In vitro phosphorylation by AKT kinase; type: biochemical; conditions: 100 μM KH1, 1 μg recombinant active AKT1, 37°C, 48 hours
Folding state by NMR = type: physicochemical; conditions: for folding state (in words): SOFAST 15N-1H HMQC, 10 mM Tris-HCl pH 7.4, 50 mM NaCl, 1 mM TCEP
Procedure, shortened: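 KH1 (residues 130–218) was phosphorylated with active AKT1 and separated from unphosphorylated protein by gel filtration, with identity confirmed by mass spectrometry. Samples were exchanged into 10 mM Tris-HCl pH 7.4, 50 mM NaCl, 1 mM TCEP and examined by 15N-HSQC / SOFAST HMQC. Phospho-KH1 was then dephosphorylated with 100 U λ phosphatase (60 min, 37 °C), re-purified and re-examined. Heat-inactivated AKT1 and S193A mutant served as controls.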

With “insulin: insulin treatment induces AKT activation in HIRc-B cells” the “effect on AUF1 and hnRNPA1 distribution” value [1] was “did not affect the cellular distribution of the ribo-nucleoproteins AUF1 and hnRNPA1” and the KSRP localization [2] was “AKT activation promotes nuclear localization of KSRP”.

In the case of “non phosphorylated peptide: KH1-derived non-phosphorylated peptide used in ITC (YGLPERSVSLTGAPES)”, the “binding to 14-3-3ζ (in words)” value (14-3-3ζ [3]) is reported as “no binding is observed”.

B1: KH1: first KH domain of human KSRP (Ile130–Gly218) (protein)
chain: ISSQLGPIHPPPRTSMTEEYRVPDGMVGLIIGRGGEQINKIQQDSGCKVQISPDSGGLPERSVSLTGAPESVQKAKMMLDDIVSRGRGG
modifications: 15N-labelled
For B1, the “affinity for AU-rich sequences (in words)” value (AU-rich RNA targets; compared with the other KH domains) was “affinity substantially lower than that of the other KH domains”, the Kd (AU-rich RNA targets; read-out: Kd for AU-rich RNA, 5′-UAUUUA-3′ and 5′-UAUUAU-3′ RNAs, 25 μM 15N-labeled KH domain, 10 mM Tris-HCl pH 7.4, 100 mM NaCl, 1 mM TCEP, 27°C, too low to be accurately measured) was over 1000 µM and the “fraction of unfolded protein” value ([4]; 37°C) was ~ 16%. The “interaction with 14-3-3 (change in spectrum)” value (14-3-3ζ [5]) was “the two proteins are not interacting; also recorded: No appreciable change is observed in the spectrum of the domain”, the “interaction with 14-3-3 (change in spectrum)” value (14-3-3ζ [5]; listed as Non-phosphorylated KH1) was “not recognized by 14-3-3” and the “interaction of KH1 with KH2 (in words)” value (KSRP KH2) was “KH1 and KH2 do not interact in a stable and specific way”. For the same molecule, the phosphorylation efficiency (AKT1) was ~ 90% and the “folding state (in words)” value (Folding state by NMR) was “folded”.

B2: phospho-KH1: KSRP KH1 phosphorylated by AKT kinase at Ser193 (protein)
chain: ISSQLGPIHPPPRTSMTEEYRVPDGMVGLIIGRGGEQINKIQQDSGCKVQISPDSGGLPERSVSLTGAPESVQKAKMMLDDIVSRGRGG
modifications: phosphoserine at 193; 15N-labelled
With B2 the “effect of temperature on CD spectrum” value ([4]; CD at 20, 40, 60, 80 and 95 °C) was “The spectrum of the protein does not change with temperature; also recorded: The spectra do not change substantially at increasing temperatures”, the “apparent percentage of unfolded peptidic chain” value ([4]; CD, 20 °C, range expected for fully unfolded proteins 69.8-89.9 %) was 79.9% and the “interaction with 14-3-3 (change in spectrum)” value (14-3-3ζ [5]) was “Selected resonances broaden substantially; also recorded: interacts with the protein”. The “interaction with 14-3-3 (change in spectrum)” value (14-3-3ζ [5]; listed as phosphorylated KH1) was “strong selective decrease in the intensity of the NMR signal of a small number of resonances”, the “folding state (in words)” value (Folding state by NMR) was “unfolded” and the “folding state (in words)” value (Folding state by NMR; listed as phosphorylated protein) was “essentially unfolded”. The “folding after de-phosphorylation (in words)” value (Folding state by NMR; SOFAST HMQC after λ protein phosphatase, 100 Units, 60 minutes, 37 °C) was “removal of the phosphate group leads to complete refolding of the protein”.

— publication PMC2858377 (Nature structural & molecular biology, 2009)
